Data from ChEMBL document CHEMBL1125581 (J Med Chem, 1991).

Columns and labels:
[1] = target: T1, Muscarinic acetylcholine receptor M2 (Rattus norvegicus, UniProt P10980); test: Inhibition of binding of [3H]N-methylscopolamine to muscarinic acetylcholine receptor M2 of rat heart tissue membrane.; format: tissue-based
T1 sequence (P10980 whole entry): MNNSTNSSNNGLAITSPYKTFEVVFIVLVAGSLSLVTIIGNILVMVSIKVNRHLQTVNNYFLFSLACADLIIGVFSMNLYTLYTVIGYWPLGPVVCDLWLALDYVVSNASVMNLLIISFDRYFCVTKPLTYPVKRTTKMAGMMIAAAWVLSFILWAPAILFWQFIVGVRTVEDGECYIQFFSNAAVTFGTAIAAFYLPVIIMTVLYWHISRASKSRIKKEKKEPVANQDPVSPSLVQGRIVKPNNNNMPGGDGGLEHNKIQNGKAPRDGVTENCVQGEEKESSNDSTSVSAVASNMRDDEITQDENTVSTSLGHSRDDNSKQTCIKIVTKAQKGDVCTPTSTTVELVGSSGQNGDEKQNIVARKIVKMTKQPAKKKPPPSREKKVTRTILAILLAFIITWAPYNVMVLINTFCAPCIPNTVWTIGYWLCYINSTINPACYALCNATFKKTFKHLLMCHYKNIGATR
Outline: (§1)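 Rat heart membranes (150–300 μg protein) incubated 90 min at 37 °C in DMEM-Hepes with 0.5 nM [3H]NMS and varied unlabeled analogue concentrations. Bound radioligand collected by rapid GF/B filtration, washed with ice-cold 0.9% NaCl, and scintillation counted. Nonspecific binding with 1 μM atropine subtracted. Ki values come from one to three determinations, each in triplicate.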

[2] = target: T2, Muscarinic acetylcholine receptor M1 (Rattus norvegicus, UniProt P08482); test: Inhibition of binding of [3H]N-methylscopolamine to muscarinic acetylcholine receptor M1 of transfected rat A9L cells.; format: cell-based
T2 sequence (P08482 whole entry): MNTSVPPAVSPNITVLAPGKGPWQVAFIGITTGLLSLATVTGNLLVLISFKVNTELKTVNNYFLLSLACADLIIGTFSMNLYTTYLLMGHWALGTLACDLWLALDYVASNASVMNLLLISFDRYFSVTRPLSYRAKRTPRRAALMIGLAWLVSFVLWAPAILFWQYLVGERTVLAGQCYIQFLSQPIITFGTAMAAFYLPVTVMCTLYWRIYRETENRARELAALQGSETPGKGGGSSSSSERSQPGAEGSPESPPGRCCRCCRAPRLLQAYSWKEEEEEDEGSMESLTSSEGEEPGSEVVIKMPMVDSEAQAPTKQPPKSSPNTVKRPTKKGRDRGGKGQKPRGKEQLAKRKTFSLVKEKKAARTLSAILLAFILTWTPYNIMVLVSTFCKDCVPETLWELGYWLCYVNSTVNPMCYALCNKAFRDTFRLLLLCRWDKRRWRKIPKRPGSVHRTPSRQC

[3] = target: Muscarinic acetylcholine receptor M3 (Rattus norvegicus, UniProt P08483); test: Inhibition of binding of [3H]N-methylscopolamine to muscarinic acetylcholine receptor M3 of transfected rat A9L cells.; format: cell-based
[4] = target: T1, Muscarinic acetylcholine receptor M2; test: Inhibition of binding of [3H]N-Methyl-scopolamine to Muscarinic acetylcholine receptor M2 of rat heart tissue membranes.; format: cell membranes, Membrane; outline: as §1
[5] = target: T2, Muscarinic acetylcholine receptor M1; test: Inhibition of binding of [3H]N-Methyl-scopolamine to Muscarinic acetylcholine receptor M1 of transfected A9L cells.; format: cell-based
Outline: (§2)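 Confluent A9L (transfected m1/m3) or NG108-15 (m4) cultures were lysed in 2 mM Tris-HCl pH 7.1/1 mM EDTA, 30 min, 2 °C, then homogenized. Crude membranes were spun at 50000g. Membranes (150–300 μg protein) were incubated with 0.5 nM [3H]NMS and varied analogue in DMEM-Hepes for 90 min at 37 °C, then filtered. Nonspecific binding was set with 1 μM atropine. Ki values are from 1–3 triplicate determinations.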

[6] = target: T3, Muscarinic acetylcholine receptor M4 (Rattus norvegicus, UniProt P08485); test: Inhibition of binding of [3H]N-Methyl-scopolamine to muscarinic acetylcholine receptor M4 of rat […] NG108-15 cells; format: cell-based
T3 sequence (P08485 whole entry): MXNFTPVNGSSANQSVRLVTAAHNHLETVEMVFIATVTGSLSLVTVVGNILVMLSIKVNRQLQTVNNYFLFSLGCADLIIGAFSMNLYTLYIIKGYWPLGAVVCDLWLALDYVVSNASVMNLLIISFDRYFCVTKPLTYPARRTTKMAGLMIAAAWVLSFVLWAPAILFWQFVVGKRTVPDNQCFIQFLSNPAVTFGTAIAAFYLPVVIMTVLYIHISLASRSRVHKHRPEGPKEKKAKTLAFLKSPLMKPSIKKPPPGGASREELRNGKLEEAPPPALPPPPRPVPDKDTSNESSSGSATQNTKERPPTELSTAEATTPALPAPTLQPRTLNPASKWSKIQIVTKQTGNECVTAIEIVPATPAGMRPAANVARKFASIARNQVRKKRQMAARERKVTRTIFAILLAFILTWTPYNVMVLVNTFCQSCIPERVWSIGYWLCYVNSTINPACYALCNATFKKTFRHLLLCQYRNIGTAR

[7] = target: T2, Muscarinic acetylcholine receptor M1; test: The compound was tested for the inhibition of binding of [3H]N-Methyl-scopolamine to muscarinic acetylcholine receptor M1 of transfected A9L cells.; format: cell-based; outline: as §2

Sequence of Muscarinic acetylcholine receptor M3 (P08483 whole entry): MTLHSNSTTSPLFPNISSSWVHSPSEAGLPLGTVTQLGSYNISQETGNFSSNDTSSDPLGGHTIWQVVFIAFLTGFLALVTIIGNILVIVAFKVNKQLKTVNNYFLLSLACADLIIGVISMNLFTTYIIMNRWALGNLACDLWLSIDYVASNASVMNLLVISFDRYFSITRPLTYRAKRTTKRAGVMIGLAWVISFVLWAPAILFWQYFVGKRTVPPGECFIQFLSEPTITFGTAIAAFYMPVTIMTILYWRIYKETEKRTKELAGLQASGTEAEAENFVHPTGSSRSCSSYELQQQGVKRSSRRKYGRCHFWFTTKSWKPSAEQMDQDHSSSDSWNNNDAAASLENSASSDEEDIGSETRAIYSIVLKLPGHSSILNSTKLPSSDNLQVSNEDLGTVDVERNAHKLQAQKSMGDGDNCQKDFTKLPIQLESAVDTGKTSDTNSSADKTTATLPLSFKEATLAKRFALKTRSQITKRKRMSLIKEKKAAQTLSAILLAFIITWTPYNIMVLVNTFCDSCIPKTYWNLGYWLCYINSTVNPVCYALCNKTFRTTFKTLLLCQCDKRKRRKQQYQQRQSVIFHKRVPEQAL

| SMILES | Ki [1] [µM] | Ki [2] [µM] | Ki [3] [µM] | Ki [4] [µM] | Ki [5] [µM] | Ki [6] [µM] | Ki [7] [µM] |
| --- | --- | --- | --- | --- | --- | --- | --- |
| NCCCC(=O)NCCN1CCN(CC(=O)N2c3ccccc3C(=O)Nc3cccnc32)CC1 | 6.34 | 9.53 | 11.5 |  |  |  |  |
| NCCCCCCCCCCN1CCN(CC(=O)N2c3ccccc3C(=O)Nc3cccnc32)CC1 |  |  |  | 0.0117 | 0.0158 |  |  |
| CS(=O)(=O)N1CCN(CC(=O)N2c3ccccc3C(=O)Nc3cccnc32)CC1 | > 100 | > 100 | > 100 |  |  | > 100 |  |
| CCN(CC)CCCCCCCCCCN1CCN(CC(=O)N2c3ccccc3C(=O)Nc3cccnc32)CC1 |  |  |  | 0.0135 | 0.003 |  |  |
| CC(=O)N1CCN(CC(=O)N2c3ccccc3C(=O)Nc3cccnc32)CC1 | > 100 | > 100 | > 100 |  |  | > 100 |  |
| NCCCCCCCN1CCN(CC(=O)N2c3ccccc3C(=O)Nc3cccnc32)CC1 |  |  |  | 0.057 | 0.066 |  |  |
| CC(C)(C)OC(=O)NCCNC(=O)c1ccc(CN2CCN(CC(=O)N3c4ccccc4C(=O)Nc4cccnc43)CC2)cc1 | 2.5 |  |  |  |  |  |  |
| NCCCCCCCCCN1CCN(CC(=O)N2c3ccccc3C(=O)Nc3cccnc32)CC1 |  |  |  | 0.024 | 0.024 |  |  |
| CN1CCN(CC(=O)N2c3ccc(S(N)(=O)=O)cc3C(=O)Nc3cccnc32)CC1 | > 30 | > 30 | > 30 |  |  |  |  |
| NCCCCCCCCN1CCN(CC(=O)N2c3ccccc3C(=O)Nc3cccnc32)CC1 |  |  |  | 0.026 | 0.02 |  |  |
| CN1CCN(CC(=O)N2c3ccc(S(=O)(=O)NCCNC(=O)OC(C)(C)C)cc3C(=O)Nc3cccnc32)CC1 |  | > 30 | > 30 |  |  |  |  |
| O=C1Nc2cccnc2N(C(=O)CN2CCN(CCO)CC2)c2ccccc21 | 3.2 | 5.8 | 9.5 |  |  |  |  |
| O=C1Nc2cccnc2N(C(=O)CN2CCN(C(=S)Nc3ccccc3)CC2)c2ccccc21 | > 100 | > 100 | > 100 |  |  | > 100 |  |
| CC(C)(C)OC(=O)NCCCC(=O)NCCN1CCN(CC(=O)N2c3ccccc3C(=O)Nc3cccnc32)CC1 | 3.34 | 4.8 | 4.1 |  |  |  |  |
| CC(=O)NCCC(=O)NCCN1CCN(CC(=O)N2c3ccccc3C(=O)Nc3cccnc32)CC1 | 34.5 | 39.4 | > 100 |  |  |  |  |
| CC(=O)NCCCC(=O)NCCN1CCN(CC(=O)N2c3ccccc3C(=O)Nc3cccnc32)CC1 | 8.82 | 9.65 | 10.8 |  |  |  |  |
| O=C1Nc2cccnc2N(C(=O)CN2CCN(CCCCCCN3C(=O)c4ccccc4C3=O)CC2)c2ccccc21 |  |  |  | 0.018 | 0.018 |  |  |
| CC(=O)NCCCCCCCCCN1CCN(CC(=O)N2c3ccccc3C(=O)Nc3cccnc32)CC1 |  |  |  | 0.05 | 0.052 |  |  |
| COc1ccccc1CNCCCCCCCCCCN1CCN(CC(=O)N2c3ccccc3C(=O)Nc3cccnc32)CC1 |  |  |  | 0.022 | 0.0033 |  |  |
| CC(=O)NCCNS(=O)(=O)c1ccc2c(c1)C(=O)Nc1cccnc1N2C(=O)CN1CCN(C)CC1 |  | > 30 | > 30 |  |  |  |  |
| O=C1Nc2cccnc2N(C(=O)CN2CCN(C(=O)c3ccccc3)CC2)c2ccccc21 | > 100 | > 100 | > 100 |  |  | > 100 |  |
| CN1CCN(CC(=O)N2c3ccc(S(=O)(=O)NCCN)cc3C(=O)Nc3cccnc32)CC1 |  | > 30 | > 30 |  |  |  |  |
| CN1CCN(CC(=O)N2c3ccccc3C(=O)N(CCCCCCC#N)c3cccnc32)CC1 |  |  |  |  |  |  | 8.9 |
| CC(C)(C)OC(=O)NCCC(=O)NCCN1CCN(CC(=O)N2c3ccccc3C(=O)Nc3cccnc32)CC1 | 6.06 | 13.3 | 6.19 |  |  |  |  |
| CC(=O)NCCCCCCCCCCN1CCN(CC(=O)N2c3ccccc3C(=O)Nc3cccnc32)CC1 |  |  |  | 0.043 | 0.075 |  |  |

Next, values leading:

| Ki [1] [µM] | Ki [2] [µM] | Ki [3] [µM] | Ki [4] [µM] | Ki [5] [µM] | Ki [6] [µM] | Ki [7] [µM] | SMILES |
| --- | --- | --- | --- | --- | --- | --- | --- |
| 5.89 | 1.17 |  |  |  |  |  | NCCCCCN1CCN(CC(=O)N2c3ccccc3C(=O)Nc3cccnc32)CC1 |
| 11 | 4.66 | 3.62 |  |  |  |  | CSc1ccc2c(c1)C(=O)Nc1cccnc1N2C(=O)CN1CCN(C)CC1 |
| 0.0214 | 0.0371 | 0.046 |  |  | 0.0232 |  | CC(C)(C)OC(=O)NCCCCCCN1CCN(CC(=O)N2c3ccccc3C(=O)Nc3cccnc32)CC1 |
| 0.089 | 0.17 | 0.12 |  |  | 0.21 |  | O=C1Nc2cccnc2N(C(=O)CN2CCN(CCCCN3C(=O)c4ccccc4C3=O)CC2)c2ccccc21 |
| 1.34 | 1.31 |  |  |  |  |  | NCCCCCCN1CCN(CC(=O)N2c3ccccc3C(=O)Nc3cccnc32)CC1 |
| 0.96 | 1.39 | 3.65 |  |  | 1.04 |  | NCCNC(=O)c1ccc(CN2CCN(CC(=O)N3c4ccccc4C(=O)Nc4cccnc43)CC2)cc1 |
| 1.37 | 1.67 |  |  |  |  |  | C#CCN1CCN(CC(=O)N2c3ccccc3C(=O)Nc3cccnc32)CC1 |
| 0.02 | 0.06 |  |  |  |  |  | O=C1Nc2cccnc2N(C(=O)CN2CCN(CCCCCN3C(=O)c4ccccc4C3=O)CC2)c2ccccc21 |
| 5.12 | 3.87 |  |  |  |  |  | NCCCN1CCN(CC(=O)N2c3ccccc3C(=O)Nc3cccnc32)CC1 |
| 0.24 | 0.33 | 0.24 |  |  | 0.22 |  | O=C1Nc2cccnc2N(C(=O)CN2CCN(Cc3ccccc3)CC2)c2ccccc21 |
| 3.04 | 1.19 | 1.97 |  |  | 2.84 |  | NCCN1CCN(CC(=O)N2c3ccccc3C(=O)Nc3cccnc32)CC1 |
| 5.84 | 4.34 | 6.65 |  |  |  |  | NCCC(=O)NCCN1CCN(CC(=O)N2c3ccccc3C(=O)Nc3cccnc32)CC1 |
|  | 4.4 | 4.4 |  |  |  |  | CN1CCN(CC(=O)N2c3cc(CO)ccc3C(=O)Nc3cccnc32)CC1 |
| 1.09 | 1.68 | 3.47 |  |  |  |  | CC(C)(C)OC(=O)NCCCCNC(=O)c1ccc(CN2CCN(CC(=O)N3c4ccccc4C(=O)Nc4cccnc43)CC2)cc1 |
| 0.84 | 1.81 |  |  |  |  |  | O=C1Nc2cccnc2N(C(=O)CN2CCN(CCCN3C(=O)c4ccccc4C3=O)CC2)c2ccccc21 |
| 1.74 | 3.08 |  |  |  |  |  | NCCCCN1CCN(CC(=O)N2c3ccccc3C(=O)Nc3cccnc32)CC1 |
| 2.52 | 0.67 | 0.97 |  |  | 2.57 |  | CC(=O)NCCN1CCN(CC(=O)N2c3ccccc3C(=O)Nc3cccnc32)CC1 |
| 0.0503 | 0.0018 | 0.0069 |  |  | 0.0174 |  | Cc1scc2c1N(C(=O)CN1CCN(C)CC1)c1ccccc1NC2=O [TELENZEPINE] |
